Measured values from ChEMBL document CHEMBL4052589, “Discovery of Imidazo[1,2-a]pyridine Ethers and Squaramides as Selective and Potent Inhibitors of Mycobacterial Adenosine Triphosphate (ATP) Synthesis” (J Med Chem, 2017).
Values after ≈ are worked out from the molar mass of the structure shown. Active and inactive are the calls of the source. The rule behind the calls is not given here.

Assays:
[1] = system: Mycobacterium tuberculosis; experiment: Antimycobacterial activity against Mycobacterium tuberculosis H37Rv by turbidometric method; format: functional
Method in brief: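 MIC taken as the minimum concentration inhibiting M. tuberculosis growth by 80%.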

[2] = Inhibition of ATP synthase in Mycobacterium smegmatis inverted membrane vesicles using NADH as substrate incubated for 60 mins by luciferin-luciferase reaction based bioluminescence assay; design: species or system Mycolicibacterium smegmatis
Method in brief: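 ATP made by oxidative phosphorylation in M. smegmatis inverted membrane vesicles (IMVs), driven by NADH with ADP and Pi as ATP synthase substrates. ATP was read by luminescence. IC50 was taken from dose-response testing.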

[3] = system: Mycobacterium tuberculosis; experiment: Bactericidal activity against Mycobacterium tuberculosis H37Rv; format: functional
[4] = system: Mycolicibacterium smegmatis; experiment: Inhibition of cytochrome c oxidase in Mycobacterium smegmatis inverted membrane vesicles lacking cytochrome-bd complex assessed as reduction of oxygen consumption treated between 250 to 450 secs post NADH addition
[5] = system: Mycolicibacterium smegmatis; experiment: Inhibition of oxygen consumption in Mycobacterium smegmatis inverted membrane vesicles lacking cytochrome bc1 complex treated between 250 to 450 secs post NADH addition; format: functional
Mus musculus = experiment: Time required for free plasma concentration to maintain above in vitro MIC for Mycobacterium tuberculosis H37Rv in BALB/c mouse infected with Mycobacterium tuberculosis H37Rv at 100 mg/kg, po in presence of pan CYP inhibitor ABT
[6] = system: Mycobacterium tuberculosis; experiment: Antimycobacterial activity against Mycobacterium tuberculosis H37Rv infected in BALB/c mouse assessed as bacterial growth inhibition at 100 to 200 mg/kg, po qd administered […] for 2 weeks; format: functional, organism-based
Plasma [7] = experiment: Ratio of free plasma concentration in BALB/c mouse infected with Mycobacterium tuberculosis H37Rv in absence of pan CYP inhibitor ABT to presence of pan CYP inhibitor ABT; format: ADME
[8] = system: Mycolicibacterium smegmatis; experiment: Selectivity ratio of IC50 for NDH2 in Mycobacterium smegmatis inverted membrane vesicles using NADH as substrate to IC50 for SDH in Mycobacterium smegmatis inverted membrane vesicles using succinate as substrate
[9] = system: Mycolicibacterium smegmatis; experiment: Selectivity ratio of IC50 for NADH dependent ATP synthesis in Mycobacterium smegmatis inverted membrane vesicles lacking cytochrome-bc1 complex to IC50 for cytochrome c oxidase in Mycobacterium smegmatis inverted membrane vesicles assessed as decrease in NADH dependent ATP synthesis
Plasma [10] = experiment: Drug uptake in BALB/c mouse plasma at 100 mg/kg, po in presence of pan CYP inhibitor ABT by LC-MS/MS method; format: ADME, organism-based; conditions: in vivo
[11] = Selectivity index, ratio of IC50 for human A549 cells to MIC for Mycobacterium tuberculosis H37Rv; format: toxicity; conditions: read-out: Selectivity Index
Method in brief: (§1)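 Cytotoxicity index is MMIC divided by M. tuberculosis MIC. MMIC is the minimum concentration inhibiting A549 or THP1 proliferation by 50%. MIC is the concentration giving 80% growth inhibition.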

[12] = Lipophilicity, log D of compound; format: physicochemical; conditions: octanol/water
[13] = Selectivity index, ratio of IC50 for human THP1 cells to MIC for Mycobacterium tuberculosis H37Rv; format: toxicity; conditions: read-out: Selectivity Index; method in brief: as §1

SMILES | MIC80 [1] [µM] | IC50 [2] [nM] | also measured
CC(Nc1c(-c2ccc(N3CCOCC3)cc2)c(=O)c1=O)c1ccccn1 (configuration not stated) | > 100 | > 25000 | –
Clc1ccc2nc(-c3ccccc3)c(OCCCOc3ccccc3)n2c1 | < 0.5 | < 20 | MBC [3]: > 100 µM
Cc1ccc2nc(-c3ccccc3)c(OCCOc3ccc(F)cc3)n2c1 | < 1 | 50 | inhibition [4]: Active; inhibition [5]: inactive
Cc1ccc2nc(-c3ccccc3)c(OCCCN3CCN(C)CC3)n2c1 | > 200 | 6400 | –
Fc1ccc(OCCOc2c(-c3ccccc3)nc3ccc(Cl)cn23)cc1 | < 1 | 40 | inhibition [4]: Active; inhibition [5]: inactive
Cc1cnc(CNc2c(-c3ccc(C(F)(F)F)cc3)c(=O)c2=O)cn1 | 50 (≈ 17.4 µg/mL) | 8400 | –
N#Cc1ccc2nc(-c3ccccc3)c(OCCCOc3ccccc3)n2c1 | > 250 | > 100000 | –
N#Cc1ccc(-c2c(NCc3ccccn3)c(=O)c2=O)cc1 | 100 (≈ 28.9 µg/mL) | 66600 | –
c1ccc(OCCCOc2c(-c3ccccc3)nc3ccccn23)cc1 | 1.6 (≈ 0.551 µg/mL) | 130 | –
COCCCOc1c(-c2ccccc2)nc2ccccn12 | > 15 | 18900 | –
Cc1ccc2nc(-c3ccc(F)cc3)c(OCCCNc3cnc(C)c(Br)c3)n2c1 | 0.8 (≈ 0.375 µg/mL) | 210 | –
Cc1ccc2nc(-c3ccc(F)cc3)c(OCCCN3CCN(c4ccccc4)CC3)n2c1 | < 0.8 | 50 | –
Cc1ccc2nc(-c3ccc(F)cc3)c(OCCNS(=O)(=O)c3ccc(F)c(Cl)c3)n2c1 | 3.1 (≈ 1.48 µg/mL) | 400 | –
NNC(=O)c1ccncc1 [ISONIAZID] | 0.02 (≈ 0.00274 µg/mL) | – | –
Cc1ccc2nc(-c3ccc(F)cc3)c(OCCCOc3ccc(C)nc3)n2c1 | < 0.8 | < 20 | –
O=c1c(NCc2ccccn2)c(-c2ccc(C(F)(F)F)cc2)c1=O | 6.2 (≈ 2.06 µg/mL) | 300 | –
Cc1ccc2nc(-c3ccc(F)cc3)c(OCCCNS(=O)(=O)c3ccc(F)cc3)n2c1 | 1.6 (≈ 0.732 µg/mL) | 700 | –
Cc1ccc2nc(-c3ccc(F)cc3)c(OCCCOc3cccnc3)n2c1 | < 0.9 | 160 | –

SMILES | MIC80 [1] [µM] | IC50 [2] [nM] | also measured
Cc1ccc2nc(-c3ccccc3)c(OCCCOc3ccccc3)n2c1 | < 0.5 | 30 | inhibition [4]: Active; inhibition [5]: inactive
COc1ncc(NCCCOc2c(-c3ccc(F)cc3)nc3ccc(C)cn23)cc1C | < 0.8 | 80 | –
O=c1c(NCc2ccccn2)c(-c2ccc(N3CCOCC3)cc2)c1=O | 0.5 to 0.8 (≈ 0.175 to 0.28 µg/mL) | 30 | Time (Mus musculus): 15 h; growth inhibition (GI) [6]: Active; Ratio (Plasma [7]): 300
COc1nc2ccc(Br)cc2cc1[C@@H](c1ccccc1)[C@@](O)(CCN(C)C)c1cccc2ccccc12 | – | – | Ratio IC50 [8]: 1.5; inhibition [4]: inactive; Ratio IC50 [9]: 2; inhibition [5]: inactive
Cc1ccc2nc(-c3ccc(F)cc3)c(OCCNCc3ccc(C)c(F)c3)n2c1 | 0.6 (≈ 0.244 µg/mL) | 70 | –
Cc1ccc2nc(-c3ccc(F)cc3)c(OCCNC(=O)c3ccc(C)nc3)n2c1 | > 200 | 7200 | –
Cc1ccc2nc(-c3ccc(F)cc3)c(OCCCNc3ccc(F)c(C)n3)n2c1 | < 0.5 | 60 | MBC [3]: > 100 µM
Cc1ccc2nc(-c3ccc(F)cc3)c(OCCCNc3ccc(F)c(C)c3)n2c1 | 0.03 (≈ 0.0122 µg/mL) | 5 | MBC [3]: > 100 µM; Drug uptake (Plasma [10]): Active
Cc1ccc2nc(-c3ccc(F)cc3)c(OCCOc3ccc(F)cc3)n2c1 | 3.1 (≈ 1.18 µg/mL) | 20 | inhibition [4]: Active; inhibition [5]: inactive
O=c1c(NCc2ccc(-c3ccccc3)cn2)c(-c2ccc(N3CCOCC3)cc2)c1=O | > 100 | 9500 | –
Cc1ccc2nc(-c3ccc(F)cc3)c(OCCCOc3ccc(C)nc3C)n2c1 | 6.3 (≈ 2.55 µg/mL) | 90 | –
Fc1ccc(OCCOc2c(-c3ccccc3)nc3ccccn23)cc1 | < 0.8 | 80 | –
O=c1c(NCc2cnccn2)c(-c2ccc(N3CCOCC3)cc2)c1=O | 3.12 to 12.5 (≈ 1.09 to 4.38 µg/mL) | 770 | –
O=c1c(NCc2ccccc2)c(-c2ccc(N3CCOCC3)cc2)c1=O | > 100 | > 100000 | –
CO[C@H]1/C=C/O[C@@]2(C)Oc3c(C)c(O)c4c(O)c(c(/C=N/N5CCN(C)CC5)c(O)c4c3C2=O)NC(=O)/C(C)=C\C=C\[C@H](C)[C@H](O)[C@@H](C)[C@@H](O)[C@@H](C)[C@H](OC(C)=O)[C@@H]1C [RIFAMPIN] | 0.004 (≈ 0.00329 µg/mL) | – | –
Clc1ccc2nc(-c3ccccc3)c(OCCN3CCOCC3)n2c1 | > 200 | 36100 | Selectivity ratio [11]: 0.5; logD [12]: 3.3; Selectivity ratio [13]: 0.5
Cc1ccc2nc(-c3ccc(F)cc3)c(OCCCOc3cncc(F)c3)n2c1 | < 0.6 | 60 | –
Cc1ccc2nc(-c3ccc(F)cc3)c(OCCCOc3cncnc3)n2c1 | 6.9 (≈ 2.61 µg/mL) | 5600 | inhibition [4]: Active; inhibition [5]: inactive
